How the values were obtained:
[1] = organism: Rattus norvegicus; test: Compound was evaluated by measuring the ability to influence forskolin-stimulated cAMP formation in adult rat cerebral cortical slices; type: functional
In short: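 Adult rat cerebral cortical slices; cAMP formation stimulated with forskolin (30 µM), and suppression of that cAMP formation measured. EC50 values derived from concentration-response curves.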

[2] = molecular target: Glutamate NMDA receptor; test: Inhibitory concentration against radioligand [3H]CGS-19,755 binding to N-methyl-D-aspartate glutamate receptor in rat forebrain membranes; type: cell membranes, Membrane
In short: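 Rat forebrain membranes; displacement of [3H]CGS19755 (10 nM) binding. Compounds screened at concentrations up to 100 µM (triplicate analysis at 1, 10 and 100 µM).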

[3] = Inhibitory concentration against ACPD-sensitive radioligand [3H]glutamate binding to Group II Metabotropic glutamate receptor in rat forebrain membranes; type: cell membranes, Membrane
In short: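 Rat forebrain membranes; displacement of ACPD-sensitive [3H]glutamate binding (10 nM radioligand).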

[4] = organism: Rattus norvegicus; test: Compound was evaluated by measuring the ability to influence stimulated basal [3H]-IP formation in adult rat cerebral cortical slices.; type: functional
In short: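 Rat cerebral cortical slices labeled for [3H]phosphoinositide hydrolysis; accumulation of tritiated inositol monophosphates ([3H]IP) measured against basal levels. Concentrations tested up to 300 µM.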

[5] = molecular target: Glutamate receptor ionotropic, kainate; test: Inhibitory concentration against radioligand [3H]-Kainate binding to Ionotropic glutamate receptor kainate in rat forebrain membranes; type: cell membranes, Membrane
In short: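 Rat forebrain membranes; displacement of [3H]kainate (5 nM) binding. Compounds screened at concentrations up to 100 µM (triplicate analysis at 1, 10 and 100 µM).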

[6] = molecular target: Glutamate receptor ionotropic, AMPA (Rattus norvegicus, UniProt P19490+P19491+P19492+P19493); test: Inhibitory concentration against radioligand [3H]AMPA binding to Ionotropic glutamate receptor AMPA in rat forebrain membranes; type: cell membranes, Membrane
[7] = organism: Mus musculus; test: Oral effective dose evaluated in mice by mouse limbic seizure assay; type: functional, Limbic system
In short: (§1)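 Male NIH Swiss mice (20-25 g) given test drug ip or po 30 min before unilateral intracerebral 1S,3R-ACPD (400 nmol), injected 2 mm lateral to bregma at 3.7 mm depth. Scored as the number of animals showing limbic seizures (clonic forelimb contractions, rearing, falling) during the observation period. ED50 in mg/kg.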

[8] = system: Mus musculus; test: Intraperitoneal effective dose evaluated in mice by mouse limbic seizure assay; type: functional, Limbic system; in short: as §1
[9] = organism: Mus musculus; test: Oral effective dose was evaluated in mice by automated elevated plus-maze assay; type: functional
In short: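 Male NIH Swiss mice (20-35 g), acclimated ≥3 days on a 12 h light/dark cycle, dosed 30 min before a 5-min test on an automated elevated plus maze. Mice started on the closed platform; closed arm, open arm and nosepoke counts recorded. Dose-response for open arm activity gives the ED50 (mg/kg).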

Compound	EC50 ([1]; Rattus norvegicus) [µM]	IC50 [2] [µM]	IC50 [3] [µM]	EC50 [4] [µM]	IC50 [5] [µM]	IC50 [6] [µM]	EC50 [1] [µM]	ED50 [7] [mg/kg]	ED50 [8] [mg/kg]	ED50 [9] [mg/kg]
N[C@H](C(=O)O)[C@H]1C[C@@H]1C(=O)O	1.1	> 100	0.454	25.4	> 100					
N[C@]1(C(=O)O)CC[C@H]2[C@H](C(=O)O)[C@H]21 (racemic)		62.4	> 100		> 100	> 100				
N[C@@]1(C(=O)O)CC[C@H]2[C@H](C(=O)O)[C@H]21 (racemic)			0.318				0.086			

Second part, led by results:

EC50 ([1]; Rattus norvegicus) [µM]	IC50 [2] [µM]	IC50 [3] [µM]	EC50 [4] [µM]	IC50 [5] [µM]	IC50 [6] [µM]	EC50 [1] [µM]	Compound	ED50 [7] [mg/kg]	ED50 [8] [mg/kg]	ED50 [9] [mg/kg]
		0.18	> 300			0.055	N[C@@]1(C(=O)O)CC[C@H]2[C@H](C(=O)O)[C@H]21 (stereo in doubt; (+)-9)	45.6	17	0.5
	> 100	> 100		> 100	> 100	> 300	N[C@@]1(C(=O)O)CC[C@H]2[C@H](C(=O)O)[C@H]21 (stereo in doubt; (-)-9)		> 100	
